The values below come from ChEMBL document CHEMBL1156988, “Synthesis and antibacterial studies of binaphthyl-based tripeptoids. Part 1” (2010).

SMILES strings stand for the structures.

For experiment [1], the system named is Enterococcus faecium. Put plainly: Antibacterial activity against vancomycin-resistant Enterococcus faecium 987 after overnight incubation. Particulars: Enterococcus faecium, 987; read-out: MIC.
The test system of experiment [2] is Enterococcus faecium. Nature of the experiment: Antibacterial activity against vancomycin-resistant Enterococcus faecium 243 after overnight incubation. Particulars: Enterococcus faecium, 243; read-out: MIC.
For experiment [3], the system named is Enterococcus faecium. Nature of the experiment: Antibacterial activity against vancomycin-resistant Enterococcus faecium 820 after overnight incubation. Particulars: Enterococcus faecium, 820; read-out: MIC.
Experiment [4] deals with Enterococcus faecium. Nature of the experiment: Antibacterial activity against vancomycin-resistant Enterococcus faecium 449 after overnight incubation. Particulars: Enterococcus faecium, 449; read-out: MIC.
The next experiment concerns Staphylococcus aureus. Nature of the experiment: Antibacterial activity against Staphylococcus aureus 6538P after overnight incubation. Format: functional. Particulars: Staphylococcus aureus, 6538P; read-out: MIC. In short, it runs like this: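 Strains were grown in Luria Broth. Overnight stationary-phase cultures were diluted 1:1000 into fresh medium with twofold compound dilutions, highest typically 128 µg/ml, in 96-well plates. Incubated overnight at 37 °C. MIC recorded as the […].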

Experiment [5] concerns Staphylococcus epidermidis. Put plainly: Antibacterial activity against Staphylococcus epidermidis ATCC 700562 after overnight incubation. The class given is functional.

As usually defined, the MIC is the lowest concentration found to suppress growth. Take `C=CC[C@H](NC(=O)[C@@H](CCCNC(=N)N)NC(=O)[C@@H](CCCCN)NC(=O)COc1ccc2ccccc2c1-c1c(OCCC(C)C)ccc2ccccc12)C(=O)OCc1ccccc1.Cl.Cl`: the MIC in the experiment on Enterococcus faecium [1] stood at 31.3 mg/L; in the experiment on Enterococcus faecium [2], 31.3 mg/L; with Enterococcus faecium [3], 15.6 mg/L; with Enterococcus faecium [4], 15.6 mg/L; with Staphylococcus aureus, 3.9 mg/L.

Regarding `C=CCOc1ccc2ccccc2c1-c1c(OCC(=O)N[C@H](CC(C)C)C(=O)N[C@H](CCCNC(=N)N)C(=O)N[C@@H](CC=C)C(=O)OCc2ccccc2)ccc2ccccc12.Cl`, the minimal inhibitory concentration (MIC) was 62.5 mg/L in the experiment with Enterococcus faecium [1]; 62.5 mg/L in the experiment on Enterococcus faecium [2]; 31.3 mg/L in the experiment with Enterococcus faecium [3]; 31.3 mg/L in the experiment on Enterococcus faecium [4]; 3.9 mg/L with Staphylococcus aureus.

With `CC(C)CCOc1ccc2ccccc2c1-c1c(OCC(=O)N[C@H](CCCCN)C(=O)N[C@H](CCCCN)C(=O)N[C@@H](CC(C)C)C(=O)OCc2ccccc2)ccc2ccccc12.Cl.Cl`, the minimum inhibitory concentration (MIC) in the experiment with Enterococcus faecium [1] is 62.5 mg/L; in the experiment with Enterococcus faecium [2], 62.5 mg/L; in the experiment with Enterococcus faecium [3], 26.1 mg/L; in the experiment with Enterococcus faecium [4], 31.3 mg/L; with Staphylococcus aureus it was 1.95 mg/L; in experiment [5], 1.95 mg/L.

For `C=CCOc1ccc2ccccc2c1-c1c(OCC(=O)N[C@H](CCCC)C(=O)N[C@H](CCCNC(=N)N)C(=O)N[C@@H](CC=C)C(=O)OCc2ccccc2)ccc2ccccc12.Cl`, the MIC is 125 mg/L with Enterococcus faecium [1]; 125 mg/L in the experiment with Enterococcus faecium [2]; 62.5 mg/L in the experiment on Enterococcus faecium [3]; 83 mg/L with Enterococcus faecium [4]; 52.1 mg/L with Staphylococcus aureus.

With `CC(C)CCOc1ccc2ccccc2c1-c1c(OCC(=O)N[C@H](CCCCN)C(=O)N[C@H](CCCNC(=N)N)C(=O)N[C@H](CC(C)C)C(=O)OCc2ccccc2)ccc2ccccc12.Cl.Cl`, the MIC in the experiment with Enterococcus faecium [1] came out at 31.3 mg/L; in the experiment on Enterococcus faecium [2], 31.3 mg/L; in the experiment on Enterococcus faecium [3], 15.6 mg/L; in the experiment with Enterococcus faecium [4], 15.6 mg/L; with Staphylococcus aureus, 3.9 mg/L.

As for `C=CCOc1ccc2ccccc2c1-c1c(OCC(=O)NCC(=O)N[C@H](CCCNC(=N)N)C(=O)N[C@@H](CC=C)C(=O)OCc2ccccc2)ccc2ccccc12.Cl`, the MIC with Enterococcus faecium [1] is greater than 125 mg/L; in the experiment with Enterococcus faecium [2] it was greater than 125 mg/L; in the experiment with Enterococcus faecium [3], 125 mg/L; in the experiment with Enterococcus faecium [4], 125 mg/L; in the experiment with Staphylococcus aureus it was 15.6 mg/L.

`C=CCOc1ccc2ccccc2c1-c1c(OCC(=O)N[C@H](CCCCN)C(=O)N[C@H](CCCNC(=N)N)C(=O)N[C@H](CC=C)C(=O)OCc2ccccc2)ccc2ccccc12.Cl.Cl`: the MIC in the experiment with Enterococcus faecium [1] amounted to 125 mg/L; in the experiment on Enterococcus faecium [2], 125 mg/L; in the experiment with Enterococcus faecium [3], 62.5 mg/L; with Enterococcus faecium [4], 104 mg/L; in the experiment on Staphylococcus aureus, 15.6 mg/L.

In the case of `C=CCOc1ccc2ccccc2c1-c1c(OCC(=O)N[C@H](CCCCN)C(=O)N[C@H](CCCNC(=N)N)C(=O)N[C@@H](CC(C)C)C(=O)OCc2ccccc2)ccc2ccccc12.Cl.Cl`, the MIC in the experiment on Enterococcus faecium [1] is 31.3 mg/L; in the experiment on Enterococcus faecium [2], 31.3 mg/L; in the experiment on Enterococcus faecium [3], 31.3 mg/L; with Enterococcus faecium [4], 31.3 mg/L; with Staphylococcus aureus, 1.95 mg/L.

With `C=CCOc1ccc2ccccc2c1-c1c(OCC(=O)N[C@H](CCCCN)C(=O)N[C@H](CCCNC(=N)N)C(=O)NCC(=O)OCc2ccccc2)ccc2ccccc12.Cl.Cl`, the MIC came to 125 mg/L with Enterococcus faecium [1]; 125 mg/L with Enterococcus faecium [2]; 125 mg/L in the experiment on Enterococcus faecium [3]; 62.5 mg/L with Enterococcus faecium [4]; 3.9 mg/L with Staphylococcus aureus.

Turning to `CC(C)CCOc1ccc2ccccc2c1-c1c(OCC(=O)N[C@H](CCCCN)C(=O)N[C@H](CCN)C(=O)N[C@@H](CC(C)C)C(=O)OCc2ccccc2)ccc2ccccc12.Cl.Cl`, the MIC was found to be 31.3 mg/L in the experiment on Enterococcus faecium [1]; 31.3 mg/L in the experiment on Enterococcus faecium [2]; 15.6 mg/L in the experiment on Enterococcus faecium [3]; 15.6 mg/L in the experiment on Enterococcus faecium [4]; 1.95 mg/L with Staphylococcus aureus.

Take `C=CCOc1ccc2ccccc2c1-c1c(OCC(=O)N[C@H](CCCCN)C(=O)N[C@H](CCCNC(=N)N)C(=O)N[C@@H](Cc2ccccc2)C(=O)OC)ccc2ccccc12.Cl.Cl` (stereo in doubt; 81): the MIC worked out at 125 mg/L in the experiment on Enterococcus faecium [1]; 125 mg/L with Enterococcus faecium [2]; 125 mg/L in the experiment on Enterococcus faecium [3]; 125 mg/L in the experiment on Enterococcus faecium [4]; 3.9 mg/L in the experiment on Staphylococcus aureus.

Consider `C=CCOc1ccc2ccccc2c1-c1c(OCC(=O)N[C@H](Cc2ccccc2)C(=O)N[C@H](CCCNC(=N)N)C(=O)N[C@@H](CC=C)C(=O)OCc2ccccc2)ccc2ccccc12.Cl`, for which the MIC in the experiment with Enterococcus faecium [1] was greater than 125 mg/L; in the experiment on Enterococcus faecium [2], greater than 125 mg/L; with Enterococcus faecium [3], 31.3 mg/L; with Enterococcus faecium [4], 62.5 mg/L; in the experiment with Staphylococcus aureus it was 26.1 mg/L.

As for `C=CCOc1ccc2ccccc2c1-c1c(OCC(=O)N[C@H](CCCCN)C(=O)N[C@H](CCCNC(=N)N)C(=O)N[C@@H](CC=C)C(=O)OCc2ccccc2)ccc2ccccc12.Cl.Cl`, the MIC with Enterococcus faecium [1] was 31.3 mg/L; in the experiment with Enterococcus faecium [2], 31.3 mg/L; in the experiment on Enterococcus faecium [3], 31.3 mg/L; with Enterococcus faecium [4] it was 31.3 mg/L; in the experiment with Staphylococcus aureus, 1.95 mg/L.
